The values below come from ChEMBL document CHEMBL2321819, “Design of potent poxvirus inhibitors of the heterodimeric processivity factor required for viral replication” (J Med Chem, 2013).

Calls of active or inactive are those of the source. No cut-off for these calls is given here.

The subject of series [1] is Vaccinia virus. Description: Antiviral activity against Vaccinia virus WR infected in African green monkey BSC1 cells after overnight incubation by crystal violet staining-based plaque reduction assay. Type of series: functional, organism-based. Particulars: Orthopoxvirus vaccinia, BSC-1.
Series [2] concerns Vaccinia virus. Put plainly: Antiviral activity against 5 MOI of Vaccinia virus WR infected in African green monkey BSC1 cells assessed as decrease in virus-induced cytopathicity at 1 uM after 8 hrs relative to vehicle-treated control. As to conditions: Orthopoxvirus vaccinia, BSC-1. In kind it is functional, organism-based.
For series [3], the system named is BSC-1. Description: Inhibition of 1 MOI of Vaccinia virus WR DNA polymerase processivity factor A20NT100-D4 complex infected in African green monkey BSC1 cells assessed as decrease in BrdU incorporation at 1 uM after 4 to 8 hrs by DAPI staining-based confocal microscopic analysis. In kind it is cell-based.
Series [4] deals with BSC-1. Put plainly: Inhibition of 5 MOI of Vaccinia virus WR DNA polymerase processivity factor A20NT100-D4 complex coexpressing recombinant L1 protein infected in African green monkey BSC1 cells assessed as reduction in EGFP expression at 1 uM after 8 hrs by fluorescence microscopic analysis. Type of series: cell-based.
Series [5] can be described thus: Selectivity index, ratio of CC50 for African green monkey BSC1 cells to IC50 for Vaccinia virus WR. In kind it is functional, BSC-1.
The test system of series [6] is BSC-1. Put plainly: Inhibition of 1 MOI of Vaccinia virus WR DNA polymerase processivity factor A20NT100-D4 complex infected in African green monkey BSC1 cells assessed as decrease in A4 protein level after 12 hrs by Western blotting analysis. In kind it is cell-based.
Series [7] has as its system BSC-1. Put plainly: Inhibition of 1 MOI of Vaccinia virus WR DNA polymerase processivity factor A20NT100-D4 complex infected in African green monkey BSC1 cells assessed as decrease in E3 protein level at 1 uM after 8 hrs by Western blotting analysis. Type of series: cell-based.
Series [8] concerns BSC-1. Description: (§1) Cytotoxicity against African green monkey BSC1 cells after 20 hrs by lactate dehydrogenase assay. Type of series: cell-based. Particulars: chlorocebus aethiops, bsc-1, 20 h. The method, boiled down: (§2)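 Cytotoxicity in BSC-1 cells was measured by LDH release, with Neutral Red also used. Assays were run in triplicate and repeated at least twice. CC50 was obtained from a variable-slope four-parameter nonlinear regression fit. Values ≥100 μM were called not active.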

The test system of series [9] is Vaccinia virus. Description: Antiviral activity against 5 MOI of Vaccinia virus WR infected in African green monkey BSC1 cells assessed as decrease in virus-induced cytopathicity at 1 uM after 8 hrs relative to cidofovir. In kind it is functional, organism-based. As to conditions: Orthopoxvirus vaccinia, BSC-1.
Series [10] relates to BSC-1. Description: Inhibition of 5 MOI of Vaccinia virus WR DNA polymerase processivity factor A20NT100-D4 complex coexpressing recombinant L1 protein infected in African green monkey BSC1 cells assessed as reduction in EGFP expression at 100 uM after 8 hrs by fluorescence microscopic analysis. In kind it is cell-based.
Series [11] in a line: as §1. In kind it is cell-based, BSC-1. Particulars: chlorocebus aethiops, BSC-1 cells. The method, boiled down: as §2

For the molecule `CCOC(=O)c1[nH]c2cccc(C)c2c1Sc1ccc(Cl)cc1`, in the series with Vaccinia virus [1], the IC50 is ≥ 100 µM.

Turning to `Cc1ccc2c(Sc3ccc(Cl)c(Cl)c3)c(C(=O)O)[nH]c2c1`, the IC50 in the series on Vaccinia virus [1] came out at 34 µM.

For the molecule `COc1ccc(Sc2c(C(=O)O)[nH]c3cc(C)ccc23)cc1`, the IC50 with Vaccinia virus [1] was ≥ 100 µM.

In the series with Vaccinia virus [1], `Cc1ccc2c(Sc3cc(Cl)c(Cl)cc3Cl)c(C(=O)O)[nH]c2c1` yielded an IC50 of 25 µM.

As for `COc1ccc(Sc2c(C(=O)O)[nH]c3cccc(C)c23)cc1`, the IC50 in the series on Vaccinia virus [1] was ≥ 100 µM.

In the series with Vaccinia virus [1], `COC(=O)c1[nH]c2c(C)cccc2c1Sc1ccc(Cl)cc1` displayed an IC50 of 23 µM.

`Cc1ccc2c(Sc3cc(Cl)cc(Cl)c3)c(CCC(N)=O)[nH]c2c1`: the outcome in the series on Vaccinia virus [2] and in the series with Vaccinia virus [9] was Active. Moreover, in the series on Vaccinia virus [1], the IC50 came to 0.042 µM. In addition, the inhibition result with BSC-1 [3], in the series on BSC-1 [4] and in the series on BSC-1 [7] was “Active” each time. In addition, the “Ratio CC50/IC50” value in series [5] amounted to 374. The inhibition result with BSC-1 [6] is “Dose-dependent effect”. Also, the CC50 in the series with BSC-1 [8] worked out at 16 µM.

`COC(=O)c1c(Sc2ccc(Cl)cc2)c2cc(C)ccc2n1C`: the IC50 in the series on Vaccinia virus [1] is ≥ 100 µM.

As for `COC(=O)c1[nH]c2cc(C)ccc2c1Sc1ccccc1`, the IC50 in the series on Vaccinia virus [1] came to 10 µM.

For the molecule `Cc1ccc(C)c2c(Sc3ccc(Cl)cc3)c(C(=O)O)[nH]c12`, it took 50 µM to reach half-maximal inhibition in the series with Vaccinia virus [1] (IC50).

The molecule `Cc1ccc2c(Sc3cc(Cl)cc(Cl)c3)c(C(=O)O)[nH]c2c1` showed an IC50 in the series on Vaccinia virus [1] of 7 µM. The “Ratio CC50/IC50” value in [5] is listed as 11. The CC50 with BSC-1 [8] was 75 µM.

Turning to `COC(=O)c1[nH]c2ccc(C)cc2c1Sc1ccc(Cl)cc1`, the IC50 in the series with Vaccinia virus [1] is ≥ 100 µM.

Regarding `COc1cccc2[nH]c(C(=O)O)c(Sc3ccc(Cl)cc3)c12`, in the series with Vaccinia virus [1], the IC50 was ≥ 100 µM.

In the series on Vaccinia virus [1], `Cc1ccc2c(Sc3ccc(Cl)cc3)c(C(=O)O)[nH]c2c1` came in with an IC50 of 82 µM.

`Cc1cccc2[nH]c(C(=O)O)c(Sc3ccc(Cl)cc3)c12`: the IC50 in the series with Vaccinia virus [1] turned out to be 86 µM.

With `Cc1ccc2[nH]c(C(=O)OCc3ccccc3)c(Sc3ccc(Cl)cc3)c2c1`, the concentration for half-maximal inhibition (IC50) in the series with Vaccinia virus [1] was ≥ 100 µM.

With `COC(=O)c1ccc(Sc2c(C(=O)O)[nH]c3cccc(C)c23)cc1`, the IC50 with Vaccinia virus [1] is ≥ 100 µM.

For `Cc1ccc2c(Sc3ccc(C(F)(F)F)cc3[N+](=O)[O-])c(C(=O)O)[nH]c2c1`, the IC50 in the series on Vaccinia virus [1] was ≥ 100 µM.

Turning to `O=C(O)c1[nH]c2ccccc2c1Sc1ccc(Cl)cc1`, in the series on Vaccinia virus [1], the IC50 is ≥ 100 µM.

Take `CCc1ccc2c(Sc3cc(Cl)cc(Cl)c3)c(C(=O)O)[nH]c2c1`: the IC50 in the series with Vaccinia virus [1] worked out at 9 µM.

As for `Cc1ccc2c(Sc3cccc(F)c3)c(C(=O)O)[nH]c2c1`, the IC50 in the series on Vaccinia virus [1] came to 69 µM.

As for `Cc1ccc2c(Sc3cccc(Cl)c3)c(C(=O)O)[nH]c2c1`, the half-inhibitory concentration (IC50) in the series with Vaccinia virus [1] worked out at 51 µM.

Turning to `Cc1cccc2[nH]c(C(=O)OCc3ccccc3)c(Sc3ccc(Cl)cc3)c12`, the IC50 with Vaccinia virus [1] is ≥ 100 µM.

Molecule `CCc1ccc2c(Sc3ccc(Cl)c(Cl)c3)c(C(=O)O)[nH]c2c1` yielded an IC50 with Vaccinia virus [1] of 42 µM.

In the series on Vaccinia virus [1], `Cc1cccc2c(Sc3ccc(Cl)c(Cl)c3)c(C(=O)O)[nH]c12` showed an IC50 of 35 µM.

Turning to `Cc1cccc2[nH]c(C(=O)OC(C)C)c(Sc3ccc(Cl)cc3)c12`, in the series with Vaccinia virus [1], the half-inhibitory concentration (IC50) is ≥ 100 µM.

`CCn1c(C(=O)OC)c(Sc2ccc(Cl)cc2)c2cc(C)ccc21` showed a half-inhibitory concentration (IC50) in the series with Vaccinia virus [1] of 39 µM.

Consider `CCCCCCNC(=O)CCc1[nH]c2cc(C)ccc2c1Sc1cc(Cl)cc(Cl)c1`, for which the IC50 in the series on Vaccinia virus [1] was ≥ 100 µM. Also, the cytotoxic concentration (CC50) in the series with BSC-1 [8] came to 27 µM.

In the series on Vaccinia virus [1], `Cc1ccc2c(Sc3cc(Cl)cc(Cl)c3)c(CC(N)=O)[nH]c2c1` showed an IC50 of 0.046 µM. Further, in series [5], the “Ratio CC50/IC50” value came out at 570. In the series with BSC-1 [8], this molecule displayed a CC50 of 26 µM.

In the case of `CCOC(=O)c1[nH]c2ccc(C)cc2c1Sc1ccc(Cl)cc1`, in the series on Vaccinia virus [1], the IC50 was ≥ 100 µM.

Turning to `O=C(O)c1[nH]c2cc(Br)ccc2c1Sc1ccc(Cl)cc1`, the IC50 in the series on Vaccinia virus [1] stood at 51 µM.

`Cc1ccc2c(Sc3ccc(C(=O)O)cc3)c(C(=O)O)[nH]c2c1`: in the series with Vaccinia virus [1], the IC50 was ≥ 100 µM.

In turn, `Cc1ccc2c(Sc3cc(Cl)cc(Cl)c3)c(CCC(=O)O)[nH]c2c1` registered an IC50 with Vaccinia virus [1] of 0.244 µM. In addition, the “Ratio CC50/IC50” value in [5] is reported as 152. The molecule further had a CC50 with BSC-1 [8] of 36 µM.

For the molecule `Cc1ccc2[nH]c(C(=O)OC(C)C)c(Sc3ccc(Cl)cc3)c2c1`, the IC50 in the series with Vaccinia virus [1] was ≥ 100 µM.

Turning to `O=C(O)c1[nH]c2cc(F)ccc2c1Sc1ccc(Cl)cc1`, half-maximal inhibition with Vaccinia virus [1] (IC50) was put at 40 µM.

Consider `Cc1ccc2c(Sc3ccc(Cl)cc3Cl)c(C(=O)O)[nH]c2c1`, for which the midpoint of inhibition with Vaccinia virus [1], the IC50, lay at 37 µM.

As to `Nc1ccn(C[C@@H](CO)OCP(=O)(O)O)c(=O)n1`, in the series with BSC-1 [10], the inhibition entry was “Active”.

Molecule `COC(=O)c1[nH]c2cc(C)ccc2c1Sc1ccc(Cl)cc1` showed an IC50 in the series on Vaccinia virus [1] of 19 µM.

As to `COC(=O)c1[nH]c2cc(C)ccc2c1Sc1cc(Cl)cc(Cl)c1`, in the series with Vaccinia virus [1], the IC50 is ≥ 100 µM.

`O=C(O)c1[nH]c2cc(Cl)ccc2c1Sc1ccc(Cl)cc1`: the IC50 in the series on Vaccinia virus [1] amounted to 47 µM.

Take `CCc1ccc2c(Sc3ccc(Cl)cc3)c(C(=O)O)[nH]c2c1`: in the series with Vaccinia virus [1], the IC50 came to 36 µM.

In the series with Vaccinia virus [1], `Cc1ccc2c(Sc3ccc(C(F)(F)F)cc3)c(C(=O)O)[nH]c2c1` yielded an IC50 of 33 µM.

As for `Cc1cccc2[nH]c(C(=O)Oc3ccccc3)c(Sc3ccc(Cl)cc3)c12`, in the series on Vaccinia virus [1], the IC50 is ≥ 100 µM.

Take `O=C(O)c1[nH]c2ccccc2c1Sc1cc(Cl)cc(Cl)c1`: in the series with Vaccinia virus [1], inhibition was half-maximal at 43 µM (IC50).

Consider `CNC(=O)c1[nH]c2cc(C)ccc2c1Sc1cc(Cl)cc(Cl)c1`, for which, in the series on Vaccinia virus [1], the IC50 was ≥ 100 µM.

As to `Cc1ccc2c(Sc3cc(Cl)cc(Cl)c3)c(CCCC(N)=O)[nH]c2c1`, the IC50 in the series on Vaccinia virus [1] was determined as 0.208 µM. The CC50 at 20 h in series [11] was ≥ 100 µM.

In the series with Vaccinia virus [1], `Cc1cccc2[nH]c(C(=O)O)c(Sc3cc(Cl)c(Cl)cc3Cl)c12` had an IC50 of 18 µM.

The molecule `Cc1cccc2c(Sc3cc(Cl)c(Cl)cc3Cl)c(C(=O)O)[nH]c12` yielded an IC50 in the series on Vaccinia virus [1] of 21 µM.

Turning to `Cc1ccc2[nH]c(C(=O)O)c(Sc3ccc(Cl)cc3)c2c1`, the IC50 in the series on Vaccinia virus [1] was determined as 46 µM.

Regarding `CCn1c(C(=O)O)c(Sc2ccc(Cl)cc2)c2cc(C)ccc21`, the IC50 in the series on Vaccinia virus [1] worked out at 86 µM.

Regarding `Cc1ccc(Sc2c(C(=O)O)[nH]c3cc(C)ccc23)cc1`, the IC50 in the series with Vaccinia virus [1] is ≥ 100 µM.

In the case of `Cc1ccc2[nH]c(C(=O)Oc3ccccc3)c(Sc3ccc(Cl)cc3)c2c1`, in the series on Vaccinia virus [1], the 50% inhibitory concentration (IC50) is ≥ 100 µM.

`Cc1ccc(Sc2c(C(=O)O)[nH]c3cccc(C)c23)cc1`: the IC50 in the series on Vaccinia virus [1] was ≥ 100 µM.

With `Cc1ccc2c(c1)c(Sc1ccc(Cl)cc1)c(C(=O)O)n2C`, the IC50 in the series on Vaccinia virus [1] was ≥ 100 µM.

In the case of `Cc1cccc2c(Sc3ccc(Cl)cc3)c(C(=O)O)[nH]c12`, the 50% inhibitory concentration (IC50) in the series with Vaccinia virus [1] was determined as 74 µM.

Turning to `Cc1ccc2c(Sc3ccccc3)c(C(=O)O)[nH]c2c1`, the IC50 with Vaccinia virus [1] is ≥ 100 µM.

Turning to `Cc1ccc2c(Sc3ccc(Br)cc3)c(C(=O)O)[nH]c2c1`, the IC50 in the series on Vaccinia virus [1] was ≥ 100 µM.

`Cc1cccc2[nH]c(C(=O)O)c(Sc3ccc([N+](=O)[O-])cc3)c12`: in the series with Vaccinia virus [1], the IC50 is ≥ 100 µM.

`COC(=O)c1[nH]c2cccc(C)c2c1Sc1ccc(Cl)cc1`: the IC50 in the series with Vaccinia virus [1] turned out to be 21 µM.
